Measured values as given in ChEMBL document CHEMBL5058577, “EUbOPEN Chemogenomics Library 2 (Multiplex)” (2022).

Test system: Fibroblast
Test: Multiplex assay against human fibroblast
Type: toxicity, cell-based
How it was run: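 Live cells were stained at seeding with Hoechst33342, BioTracker Green Microtubule Cytoskeleton Dye, MitoTracker Red and Annexin V Alexa Fluor 680, then imaged on a CQ1 microscope at 37°C and 5% CO2 after compound addition. CellPathfinder machine-learning gating split cells into Hoechst high-intensity objects or normal cells. Normal cells were split into healthy, pyknosed or fragmented nuclei, and pyknosed cells into mitotic or apoptotic. Tubulin, mitochondrial-mass and membrane-permeability phenotypes are per cents of healthy-nucleus cells.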

[1] = 12 h, 1 µM, compound concentration 1 uM, replicate 1
[2] = 12 h, 1 µM, compound concentration 1 uM, replicate 2
[3] = 12 h, 10 µM, compound concentration 10 uM, replicate 1
[4] = 12 h, 10 µM, compound concentration 10 uM, replicate 2
[5] = 24 h, 1 µM, compound concentration 1 uM, replicate 1
[6] = 24 h, 1 µM, compound concentration 1 uM, replicate 2
[7] = 24 h, 10 µM, compound concentration 10 uM, replicate 1
[8] = 24 h, 10 µM, compound concentration 10 uM, replicate 2
[9] = 48 h, 1 µM, compound concentration 1 uM, replicate 1
[10] = 48 h, 1 µM, compound concentration 1 uM, replicate 2
[11] = 48 h, 10 µM, compound concentration 10 uM, replicate 1
[12] = 48 h, 10 µM, compound concentration 10 uM, replicate 2

## CC(C)(O)C(=O)N1CCN(c2ccc(C(F)(F)F)c(C3=C(c4c[nH]c5ccccc45)C(=O)NC3=O)c2)CC1
[1]
  Population Apoptotic (%): 41%
  Population Fragmented Nuclei (%): 14%
  Population Healthy Nuclei (%): 68%
  Population Hoechst High Intensity Objects (%): 2%
  Population Membrane Permeable-Phenotype (%): 0%
  Population Mitochondria Different-Phenotype (%): 9%
  Population Mitotic Cells (%): 58%
  Population Normal (%): 97%
  Population Pyknosed Nuclei (%): 17%
  Population Tubulin-Different-Phenotype (%): 30%
  Total Cell Count: 144
[2]
  Population Apoptotic (%): 32%
  Population Fragmented Nuclei (%): 30%
  Population Healthy Nuclei (%): 46%
  Population Hoechst High Intensity Objects (%): 5%
  Population Membrane Permeable-Phenotype (%): 5%
  Population Mitochondria Different-Phenotype (%): 5%
  Population Mitotic Cells (%): 67%
  Population Normal (%): 94%
  Population Pyknosed Nuclei (%): 22%
  Population Tubulin-Different-Phenotype (%): 56%
  Total Cell Count: 170
[3]
  Population Apoptotic (%): 33%
  Population Fragmented Nuclei (%): 17%
  Population Healthy Nuclei (%): 50%
  Population Hoechst High Intensity Objects (%): 4%
  Population Membrane Permeable-Phenotype (%): 1%
  Population Mitochondria Different-Phenotype (%): 25%
  Population Mitotic Cells (%): 66%
  Population Normal (%): 96%
  Population Pyknosed Nuclei (%): 32%
  Population Tubulin-Different-Phenotype (%): 83%
  Total Cell Count: 125
[4]
  Population Apoptotic (%): 35%
  Population Fragmented Nuclei (%): 26%
  Population Healthy Nuclei (%): 31%
  Population Hoechst High Intensity Objects (%): 6%
  Population Membrane Permeable-Phenotype (%): 15%
  Population Mitochondria Different-Phenotype (%): 10%
  Population Mitotic Cells (%): 64%
  Population Normal (%): 93%
  Population Pyknosed Nuclei (%): 42%
  Population Tubulin-Different-Phenotype (%): 90%
  Total Cell Count: 137
[5]
  Population Apoptotic (%): 50%
  Population Fragmented Nuclei (%): 22%
  Population Healthy Nuclei (%): 61%
  Population Hoechst High Intensity Objects (%): 1%
  Population Membrane Permeable-Phenotype (%): 0%
  Population Mitochondria Different-Phenotype (%): 3%
  Population Mitotic Cells (%): 50%
  Population Normal (%): 98%
  Population Pyknosed Nuclei (%): 16%
  Population Tubulin-Different-Phenotype (%): 40%
  Total Cell Count: 161
[6]
  Population Apoptotic (%): 31%
  Population Fragmented Nuclei (%): 31%
  Population Healthy Nuclei (%): 45%
  Population Hoechst High Intensity Objects (%): 8%
  Population Membrane Permeable-Phenotype (%): 2%
  Population Mitochondria Different-Phenotype (%): 8%
  Population Mitotic Cells (%): 68%
  Population Normal (%): 91%
  Population Pyknosed Nuclei (%): 23%
  Population Tubulin-Different-Phenotype (%): 58%
  Total Cell Count: 176
[7]
  Population Apoptotic (%): 26%
  Population Fragmented Nuclei (%): 24%
  Population Healthy Nuclei (%): 40%
  Population Hoechst High Intensity Objects (%): 7%
  Population Membrane Permeable-Phenotype (%): 2%
  Population Mitochondria Different-Phenotype (%): 30%
  Population Mitotic Cells (%): 73%
  Population Normal (%): 92%
  Population Pyknosed Nuclei (%): 34%
  Population Tubulin-Different-Phenotype (%): 79%
  Total Cell Count: 131
[8]
  Population Apoptotic (%): 36%
  Population Fragmented Nuclei (%): 27%
  Population Healthy Nuclei (%): 33%
  Population Hoechst High Intensity Objects (%): 3%
  Population Membrane Permeable-Phenotype (%): 6%
  Population Mitochondria Different-Phenotype (%): 20%
  Population Mitotic Cells (%): 63%
  Population Normal (%): 96%
  Population Pyknosed Nuclei (%): 39%
  Population Tubulin-Different-Phenotype (%): 90%
  Total Cell Count: 138
[9]
  Population Apoptotic (%): 64%
  Population Fragmented Nuclei (%): 21%
  Population Healthy Nuclei (%): 61%
  Population Hoechst High Intensity Objects (%): 5%
  Population Membrane Permeable-Phenotype (%): 0%
  Population Mitochondria Different-Phenotype (%): 12%
  Population Mitotic Cells (%): 36%
  Population Normal (%): 94%
  Population Pyknosed Nuclei (%): 17%
  Population Tubulin-Different-Phenotype (%): 38%
  Total Cell Count: 155
[10]
  Population Apoptotic (%): 41%
  Population Fragmented Nuclei (%): 33%
  Population Healthy Nuclei (%): 37%
  Population Hoechst High Intensity Objects (%): 7%
  Population Membrane Permeable-Phenotype (%): 1%
  Population Mitochondria Different-Phenotype (%): 15%
  Population Mitotic Cells (%): 58%
  Population Normal (%): 92%
  Population Pyknosed Nuclei (%): 28%
  Population Tubulin-Different-Phenotype (%): 67%
  Total Cell Count: 165
[11]
  Population Apoptotic (%): 54%
  Population Fragmented Nuclei (%): 33%
  Population Healthy Nuclei (%): 27%
  Population Hoechst High Intensity Objects (%): 12%
  Population Membrane Permeable-Phenotype (%): 0%
  Population Mitochondria Different-Phenotype (%): 53%
  Population Mitotic Cells (%): 45%
  Population Normal (%): 87%
  Population Pyknosed Nuclei (%): 38%
  Population Tubulin-Different-Phenotype (%): 93%
  Total Cell Count: 123
[12]
  Population Fragmented Nuclei (%): 35%
  Population Healthy Nuclei (%): 25%
  Population Hoechst High Intensity Objects (%): 6%
  Population Membrane Permeable-Phenotype (%): 10%
  Population Mitochondria Different-Phenotype (%): 30%
  Population Normal (%): 93%
  Population Pyknosed Nuclei (%): 40%
  Population Tubulin-Different-Phenotype (%): 83%
  Total Cell Count: 129
